In series [1] the test system is HT-1080. Nature of the series: Antiproliferative activity against human wild type HT1080 cells after 72 hrs by SRB assay. Format: functional, cell-based. The note with it: HT-1080, 72 h. Put shortly: (§1)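 SRB antiproliferative assay (modified NCI protocol). Cells seeded per well (SK-BR-3, MDA-MB-231, T47D, HT-1080, HT-1080 CYP1A1 and empty-vector: 3.0 x 10^3; MDA-MB-468: 5.0 x 10^3; MCF7: 7.5 x 10^3), preincubated 24 h. DMSO-solubilized drug added at 0.75 to 1.0 x 10^5 nM, then 72 h. Fixed with cold 10% TCA, stained with 0.1% sulforhodamine B, absorbance read at 530-565 nm. At least two experiments, triplicate cultures.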
(In general: In SRB staining, fixed cells bind dye roughly in proportion to their protein.)

For series [2], the system named is MDA-MB-231. Nature of the series: Antiproliferative activity against ER/PR/HER2 deficient human MDA-MB-231 cells after 72 hrs by SRB assay. The series is classed as functional, cell-based. To be noted: MDA-MB-231, 72 h. Put shortly: as §1
In series [3] the target is T1, Cytochrome P450 1A1 (Homo sapiens, UniProt P04798).
T1 sequence (P04798 whole entry): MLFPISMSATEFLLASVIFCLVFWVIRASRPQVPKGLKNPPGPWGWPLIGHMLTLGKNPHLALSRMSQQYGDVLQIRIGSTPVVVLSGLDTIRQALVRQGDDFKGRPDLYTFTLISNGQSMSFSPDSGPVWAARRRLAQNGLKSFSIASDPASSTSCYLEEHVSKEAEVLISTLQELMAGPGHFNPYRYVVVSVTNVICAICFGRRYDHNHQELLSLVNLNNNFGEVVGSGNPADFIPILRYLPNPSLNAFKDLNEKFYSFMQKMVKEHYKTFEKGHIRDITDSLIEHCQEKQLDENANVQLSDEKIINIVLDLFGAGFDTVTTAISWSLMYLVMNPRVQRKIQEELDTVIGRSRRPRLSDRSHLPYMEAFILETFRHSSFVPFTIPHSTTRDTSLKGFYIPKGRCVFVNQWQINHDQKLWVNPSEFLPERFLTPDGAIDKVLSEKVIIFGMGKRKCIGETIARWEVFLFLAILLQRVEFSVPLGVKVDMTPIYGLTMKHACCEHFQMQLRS
Nature of the series: Prodrug activation assessed as human supersomes CYP1A1-mediated 3,4,5-trimethoxyphenyl 4-(2-oxoimidazolidin-1-yl)benzenesulfonate formation after 4 hrs by HPLC-MS analysis. The series is classed as ADME. The note with it: recombinant enzyme.

Series [4] deals with HT-1080. Nature of the series: Selectivity ratio of IC50 for HT1080 cells transfected with pCMV6-AC empty plasmid to IC50 for human HT1080 cells transfected with CYP1A1. The series is classed as functional. Put shortly: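 Ratio is IC50 (HT-1080 empty vector) over IC50 (HT-1080 CYP1A1). Both lines stably transfected (pCMV6-AC plasmids) and kept under G418 selection, seeded at 3.0 x 10^3 cells. IC50s from SRB antiproliferative assay.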

The nature of series [5]: Selectivity ratio of IC50 for ER/PR/HER2 deficient human MDA-MB-231 cells to IC50 for ER/PR/HER2 deficient human MDA-MB-468 cells. The series is classed as functional. Put shortly:
(§2)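 Ratio is IC50 in reference line over IC50 in sensitive line. […] Cells in DMEM with 5% calf serum at 37 °C. At least two experiments, triplicate cultures; assay accepted when relative SD < 10%.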

Series [6] can be described thus: Selectivity ratio of IC50 for human HT-29 cells to IC50 for human MCF7 cells. The series is classed as functional. Put shortly:
as §2

The target in series [7] is T1, Cytochrome P450 1A1. Nature of the series: Inhibition of human supersomes CYP1A1-mediated 7-ethoxyresorufin conversion to fluorescent resorufin preincubated with 7-ethoxyresorufin for 5 mins followed by addition of NADPH regenerating system measured for 15 mins by EROD assay. The series is classed as ADME. To be noted: read-out: Ki. Put shortly:
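EROD assay with human CYP1A1 supersomes containing reductase, in potassium phosphate buffer. Drug final 32–31 600 nM and 7-ethoxyresorufin 94–3 000 nM, with 0.35% DMSO, preincubated 5 min at 37 °C. Reaction started with NADPH-regenerating system and 0.15 pmol CYP1A1 in 150 µL. Initial velocity taken from 1–5 min; Vmax and Km from Lineweaver-Burk plot.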

Series [8] can be described thus: Selectivity ratio of IC50 for ER/PR/HER2 deficient human MDA-MB-231 cells to IC50 for ER/PR deficient and HER2 expressing human SKBR3 cells. Format: functional. Put shortly:
as §2

The subject of series [9] is MCF7. The series can be described thus: Antiproliferative activity against human MCF7 cells after 48 hrs by SRB assay. The series is classed as functional, cell-based. To be noted: MCF7, 48 h. Put shortly:
(§3)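 SRB assay run as in the NCI screen with slight modifications. Seeding: HT-29 5.0 x 10^3, M21 3.5 x 10^3, MCF7 7.5 x 10^3 cells; cells preincubated 24 h. Drug in DMSO added at 0.75 to 1.0 x 10^5 nM for 48 h. TCA fixation, sulforhodamine B staining, absorbance 530-565 nm. At least two experiments in triplicate; runs accepted only when relative SD < 10%.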

Series [10] in a line: Selectivity ratio of IC50 for ER/PR/HER2 deficient human MDA-MB-231 cells to IC50 for human MCF7 cells. The series is classed as functional. Put shortly:
as §2

For series [11], the system named is SK-BR-3. Nature of the series: Antiproliferative activity against ER/PR deficient and HER2 expressing human SKBR3 cells after 72 hrs by SRB assay. Format: functional, cell-based. To be noted: SK-BR-3, 72 h. Put shortly: as §1
Series [12] deals with HT-1080. The series can be described thus: Antiproliferative activity against human HT1080 cells transfected with CYP1A1 after 72 hrs by SRB assay. The series is classed as functional, cell-based. The note with it: HT-1080, 72 h. Put shortly: as §1
Series [13] has as its system MDA-MB-468. Nature of the series: Antiproliferative activity against ER/PR/HER2 deficient human MDA-MB-468 cells after 72 hrs by SRB assay. The series is classed as functional, cell-based. The note with it: MDA-MB-468, 72 h. Put shortly: as §1
Series [14] addresses T1, Cytochrome P450 1A1. Nature of the series: Prodrug activation assessed as time required for human supersomes CYP1A1-mediated 3,4,5-trimethoxyphenyl 4-(2-oxoimidazolidin-1-yl)benzenesulfonate formation after 4 hrs by HPLC-MS analysis. Format: ADME. The note with it: recombinant enzyme.
In series [15] the test system is HT-1080. Nature of the series: Antiproliferative activity against human HT1080 cells transfected with pCMV6-AC empty plasmid after 72 hrs by SRB assay. Format: functional, cell-based. The note with it: HT-1080, 72 h. Put shortly:
as §1

Series [16] in a line: Selectivity ratio of IC50 for human M21 cells to IC50 for human MCF7 cells. The series is classed as functional. Put shortly: as §2
Series [17] has as its system HT-29. The series can be described thus: Antiproliferative activity against human HT-29 cells after 48 hrs by SRB assay. Format: functional, cell-based. To be noted: HT-29, 48 h. Put shortly:
as §3

Series [18] is described as follows: Selectivity ratio of IC50 for ER/PR/HER2 deficient human MDA-MB-231 cells to IC50 for ER/PR/HER2 expressing human T47D cells. Format: functional. Put shortly: as §2
Series [19] deals with T1, Cytochrome P450 1A1. The series can be described thus: Prodrug conversion assessed as human supersomes CYP1A1-mediated 3,5-dimethoxyphenyl 4-(2-oxoimidazolidin-1-yl)benzenesulfonate formation after 4 hrs by HPLC-MS analysis. The note with it: recombinant enzyme. Format: ADME.
The test system of series [20] is T47D. Nature of the series: Antiproliferative activity against ER/PR/HER2 expressing human T47D cells after 72 hrs by SRB assay. The series is classed as functional, cell-based. Put shortly: as §1
For series [21], the system named is M21. Nature of the series: Antiproliferative activity against human M21 cells after 48 hrs by SRB assay. Format: functional, cell-based. The note with it: M21, 48 h. Put shortly:
as §3

Series [22] deals with MCF7. The series can be described thus: Antiproliferative activity against human MCF7 cells after 72 hrs by SRB assay. The series is classed as functional, cell-based. To be noted: MCF7, 72 h. Put shortly:
as §1

pIC50, pKi: −log10 of the molar value.

A word on the pIC50: it is −log10 of the IC50, conventionally taken in molar units. For orientation: pKi means the negative decadic logarithm of the Ki, by convention in mol/L.

On to `CCCCN1CCN(c2ccc(S(=O)(=O)Oc3cc(OC)cc(OC)c3)cc2)C1=O`, for which the pIC50 in series [1] was 4.54; in series [2], less than 4.00; in series [9] it was 7.72; in [11], 7.28; in series [12], 7.51; in series [13], 6.80. The pIC50 was 4.09 in series [15]; 4.44 in series [17]; 6.62 in series [20]; less than 4.00 in [21]; 7.46 in series [22]. Moreover, the Drug metabolism result in [3] is on record as “Metabolite_Notdetected”; in series [19], “Metabolite_Detected”. Besides, the “Ratio IC50” value is 2600 in series [4]; greater than 630 in [5]; 1900 in [6]; greater than 1900 in [8]; greater than 2900 in [10]; greater than 5300 in [16]. Further, in [18], the “Ratio IC50” value is given as greater than 420. Also, the pKi in [7] is 6.31. The Time in series [14] is on record as 15 min.

Values taken from ChEMBL document CHEMBL4014335, “Activation of Phenyl 4-(2-Oxo-3-alkylimidazolidin-1-yl)benzenesulfonates Prodrugs by CYP1A1 as New Antimitotics Targeting Breast Cancer Cells” (J Med Chem, 2017).
